Assay [1] deals with Acinetobacter baumannii. As to the kind of experiment: Antibiofilm activity against Acinetobacter baumannii ATCC 19606 after 24 hrs by crystal violet staining based assay. The class given is functional. As to conditions: ATCC 19606, 24 h.
Assay [2] concerns Staphylococcus aureus. The assay can be described thus: Antibiofilm activity against methicillin-resistant Staphylococcus aureus BAA-1685 after 24 hrs by crystal violet staining based assay. The class given is functional. As to conditions: BAA-1685, 24 h.
The subject of assay [3] is Acinetobacter baumannii. The assay can be described thus: Antibiofilm activity against Acinetobacter baumannii ATCC 19606 at 100 uM after 24 hrs by crystal violet staining based assay relative to control. The class given is functional. As to conditions: ATCC 19606, 24 h.
Assay [4] concerns Staphylococcus aureus. The assay can be described thus: Potentiation of oxacillin-induced antibacterial activity against methicillin-resistant Staphylococcus aureus BAA-1556 assessed as oxacillin MIC at 50 uM measured after 16 to 18 hrs by serial dilution assay (reference value: 32 ug/ml). The class given is functional.
The subject of assay [5] is Staphylococcus aureus. The assay can be described thus: Potentiation of oxacillin-induced antibacterial activity against methicillin-resistant Staphylococcus aureus BAA-1556 assessed as oxacillin MIC at 40 uM measured after 16 to 18 hrs by serial dilution assay (reference value: 32 ug/ml). The class given is functional.
The test system of assay [6] is Staphylococcus aureus. As to the kind of experiment: Potentiation of oxacillin-induced antibacterial activity against methicillin-resistant Staphylococcus aureus BAA-1556 assessed as oxacillin MIC at 25 uM measured after 16 to 18 hrs by serial dilution assay (reference value: 32 ug/ml). The class given is functional.
In assay [7] the test system is Staphylococcus aureus. As to the kind of experiment: Potentiation of oxacillin-induced antibacterial activity against methicillin-resistant Staphylococcus aureus harboring vraR mutant assessed as oxacillin MIC at 25 uM measured after 16 to 18 hrs by serial dilution assay. The class given is functional.
Assay [8] deals with Staphylococcus aureus. As to the kind of experiment: Potentiation of vancomycin-induced antibacterial activity against vancomycin intermediate Staphylococcus aureus ATCC 700699 assessed as vancomycin MIC at 50 uM measured after 16 to 18 hrs by serial dilution assay (reference value: 8 ug/ml). The class given is functional. Particulars: Mu50.
Assay [9] has as its system Staphylococcus aureus. As to the kind of experiment: Potentiation of vancomycin-induced antibacterial activity against vancomycin intermediate Staphylococcus aureus ATCC 700699 assessed as vancomycin MIC at 25 uM measured after 16 to 18 hrs by serial dilution assay (reference value: 8 ug/ml). The class given is functional. Particulars: Mu50. In a few lines:
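Vancomycin MIC was measured against vancomycin-intermediate S. aureus ATCC 700699 with the alkaloid co-dosed at a fixed concentration. Levels used across the series were 25 and 50 µM.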

In assay [10] the test system is Pseudomonas aeruginosa. The assay can be described thus: Antibiofilm activity against Pseudomonas aeruginosa PA14 after 24 hrs by crystal violet staining based assay. The class given is functional. Particulars: PA14, 24 h.
Assay [11] concerns Staphylococcus aureus. The assay can be described thus: Ratio of oxacillin MIC for methicillin-resistant Staphylococcus aureus BAA-1556 in presence of test compound to oxacillin MIC for methicillin-resistant Staphylococcus aureus harboring vraR mutant in presence of test compound. The class given is functional.
Assay [12] relates to Staphylococcus aureus. As to the kind of experiment: Potentiation of oxacillin-induced antibacterial activity against methicillin-resistant Staphylococcus aureus NE481 assessed as oxacillin MIC at 25 uM measured after 16 to 18 hrs by serial dilution assay (reference value: 1 ug/ml).
Assay [13] deals with Acinetobacter baumannii. As to the kind of experiment: Potentiation of meropenem-induced antibacterial activity against Acinetobacter baumannii AB5075 assessed as meropenem MIC at 10 uM measured after 16 to 18 hrs by serial dilution assay (reference value: 32 ug/ml). The class given is functional.
Assay [14] relates to Staphylococcus aureus. As to the kind of experiment: Potentiation of oxacillin-induced antibacterial activity against methicillin-resistant Staphylococcus aureus BAA-1556 assessed as oxacillin MIC at 10 uM measured after 16 to 18 hrs by serial dilution assay (reference value: 32 ug/ml). The class given is functional.
Assay [15] has as its system Staphylococcus aureus. The assay can be described thus: Potentiation of oxacillin-induced antibacterial activity against methicillin-resistant Staphylococcus aureus BAA-1556 assessed as oxacillin MIC at 5 uM measured after 16 to 18 hrs by serial dilution assay (reference value: 32 ug/ml). The class given is functional.
Assay [16] relates to Acinetobacter baumannii. The assay can be described thus: Antibiofilm activity against Acinetobacter baumannii ATCC 19606 at 50 uM after 24 hrs by crystal violet staining based assay relative to control. As to conditions: ATCC 19606, 24 h. The class given is functional.

`Nc1ncc([C@@H]2[C@@H](CNC(=O)c3cc(Br)c[nH]3)[C@H](CNC(=O)c3cc(Br)c[nH]3)[C@H]2c2cnc(N)[nH]2)[nH]1`: the concentration for half-maximal inhibition (IC50) (usually the midpoint of a concentration-inhibition curve) in assay [1] amounted to 30.5 µM; in assay [2], 37.6 µM.
Take `Nc1ncc(/C=C/CNC(=O)c2cc(Br)c(Br)[nH]2)[nH]1` [OROIDIN]: the results for the 50% inhibitory concentration (IC50) in assay [1], in [2] and in assay [10] were above 100 µM, 77.3 µM and 166 µM, respectively. Moreover, in assay [3], the inhibition (as a rule, the change of the read-out against control, counted positive when it falls) at 100 µM is 29%. The minimum inhibitory concentration (MIC) (as a rule, the least concentration at which growth counts as inhibited) in assay [4] was 0.5 µg/mL; in [5] it was 2 µg/mL; in assay [6], 8 µg/mL; in assay [7], 2 µg/mL; in [8], 2 µg/mL; in assay [9], 4 µg/mL. Moreover, in assay [12], the MIC came to 0.5 µg/mL. Also, in assay [11], the Ratio stood at 4.
In the case of `Nc1nc([C@@H]2c3[nH]c(N)nc3C[C@H](CNC(=O)c3cc(Br)c[nH]3)[C@H]2CNC(=O)c2cc(Br)c(Br)[nH]2)c[nH]1` [BROMOAGELIFERIN], the half-maximal inhibitory concentration (IC50) was 28.3 µM in assay [1] and 10.6 µM in assay [2]. For the same molecule, the MIC was 8 µg/mL in assay [13], 2 µg/mL in assay [14] and 16 µg/mL in assay [15].
Turning to `Nc1ncc([C@@H]2[C@@H](CNC(=O)c3cc(Br)c(Br)[nH]3)[C@H](CNC(=O)c3cc(Br)c(Br)[nH]3)[C@H]2c2cnc(N)[nH]2)[nH]1`, the results for the 50% inhibitory concentration (IC50) in assay [1] and in assay [2] were above 50 µM and 15.3 µM, respectively. Moreover, the inhibition at 50 µM in assay [16] turned out to be 48%. Further, the minimal inhibitory concentration (MIC) in assay [13] is 8 µg/mL; in [14] it was 2 µg/mL; in assay [15], 8 µg/mL.

The record behind these values is ChEMBL document CHEMBL3871288, “Marine sponge alkaloids as a source of anti-bacterial adjuvants” (Bioorg Med Chem Lett, 2016).
